This note sets out measurements from ChEMBL document CHEMBL2385063, “Identification of 2-(2-(1-naphthoyl)-8-fluoro-3,4-dihydro-1H-pyrido[4,3-b]indol-5(2H)-yl)acetic acid (setipiprant/ACT-129968), a potent, selective, and orally bioavailable chemoattractant receptor-homologous molecule expressed on Th2 cells (CRTH2) antagonist” (J Med Chem, 2013).

Calls of active or inactive are those of the source. The rule behind the calls is not given here.

Data set [1] concerns the target T1, Prostaglandin D2 receptor 2 (Mus musculus) (UniProt Q9Z2J6).
T1 sequence (whole entry): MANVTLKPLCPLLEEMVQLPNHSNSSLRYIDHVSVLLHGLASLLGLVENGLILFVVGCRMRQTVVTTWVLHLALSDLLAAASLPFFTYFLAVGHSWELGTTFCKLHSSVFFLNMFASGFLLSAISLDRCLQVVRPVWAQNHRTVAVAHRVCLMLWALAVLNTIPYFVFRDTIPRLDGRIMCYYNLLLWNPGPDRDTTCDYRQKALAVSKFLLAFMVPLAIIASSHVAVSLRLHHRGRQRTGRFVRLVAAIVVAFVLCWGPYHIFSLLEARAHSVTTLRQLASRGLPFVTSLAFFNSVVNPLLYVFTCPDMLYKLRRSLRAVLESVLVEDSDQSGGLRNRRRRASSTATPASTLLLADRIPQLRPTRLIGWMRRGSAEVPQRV
As to the kind of experiment: Antagonist activity at mouse CRTH2 receptor assessed as inhibition of calcium flux by cell-based FLIPR assay. In kind it is functional.

For data set [2], the target named is T2, Prostaglandin D2 receptor 2 (Homo sapiens, UniProt Q9Y5Y4).
T2 sequence (Q9Y5Y4 whole entry): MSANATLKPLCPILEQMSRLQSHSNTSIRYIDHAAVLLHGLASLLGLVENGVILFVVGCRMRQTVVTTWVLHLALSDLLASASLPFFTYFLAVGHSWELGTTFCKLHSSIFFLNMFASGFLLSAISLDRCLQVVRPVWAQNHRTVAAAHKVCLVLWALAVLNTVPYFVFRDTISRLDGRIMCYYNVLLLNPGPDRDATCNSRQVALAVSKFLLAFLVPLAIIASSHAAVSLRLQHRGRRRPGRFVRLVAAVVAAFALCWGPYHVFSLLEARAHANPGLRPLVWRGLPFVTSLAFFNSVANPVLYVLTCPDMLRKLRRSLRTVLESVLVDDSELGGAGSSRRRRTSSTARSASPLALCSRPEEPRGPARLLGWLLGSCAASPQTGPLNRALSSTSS
Nature of the data set: Displacement of [3H]PGD2 from recombinant human CRTH2 receptor expressed in HEK293 cell membranes after 90 mins by scintillation counting analysis in presence of human serum albumin. The gist of the method: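 Same hCRTH2 HEK293 membrane [3H]PGD2 (2.5 nM) displacement, 90 min at room temperature, with 0.5% human serum albumin added to the assay buffer; scintillation counting.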
For orientation: Loss of bound radioactivity is the signal in a displacement assay; it reports binding, not function.

For data set [3], the target named is T3, Prostaglandin E2 receptor EP4 subtype (Homo sapiens, UniProt P35408). As to the kind of experiment: Inhibition of beta-arrestin binding to recombinant human prostanoid EP4 receptor expressed in HEK293 cell membranes by beta-lactamase complementation assay.
T3 sequence (P35408 whole entry): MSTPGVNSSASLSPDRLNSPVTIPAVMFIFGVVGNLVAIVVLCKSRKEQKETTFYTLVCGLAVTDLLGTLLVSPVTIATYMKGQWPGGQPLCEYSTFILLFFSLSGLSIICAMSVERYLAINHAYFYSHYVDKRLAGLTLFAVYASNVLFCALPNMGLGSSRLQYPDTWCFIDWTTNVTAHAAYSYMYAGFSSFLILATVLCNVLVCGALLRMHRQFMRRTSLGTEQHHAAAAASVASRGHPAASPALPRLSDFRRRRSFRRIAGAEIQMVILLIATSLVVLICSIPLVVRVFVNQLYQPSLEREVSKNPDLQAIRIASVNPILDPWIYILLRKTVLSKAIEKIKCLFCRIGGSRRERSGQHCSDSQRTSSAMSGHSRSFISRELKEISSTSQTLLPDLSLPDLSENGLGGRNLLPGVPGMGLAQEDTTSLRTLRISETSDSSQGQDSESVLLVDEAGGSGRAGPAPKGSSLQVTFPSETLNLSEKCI
The target of data set [4] is T4, Chemoattractant receptor-homologous molecule expressed on Th2 cells (Cavia porcellus) (UniProt Q56D28).
T4 sequence (whole entry): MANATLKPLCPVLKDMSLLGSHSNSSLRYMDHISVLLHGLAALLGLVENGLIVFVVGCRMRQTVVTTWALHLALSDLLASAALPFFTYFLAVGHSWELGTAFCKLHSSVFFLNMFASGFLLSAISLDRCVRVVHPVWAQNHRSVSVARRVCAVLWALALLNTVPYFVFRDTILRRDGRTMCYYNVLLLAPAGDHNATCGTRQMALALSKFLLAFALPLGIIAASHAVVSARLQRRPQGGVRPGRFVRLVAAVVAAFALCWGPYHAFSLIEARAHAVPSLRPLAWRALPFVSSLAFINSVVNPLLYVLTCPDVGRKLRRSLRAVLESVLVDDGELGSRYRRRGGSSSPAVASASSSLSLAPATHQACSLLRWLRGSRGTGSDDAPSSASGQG
As to the kind of experiment: Antagonist activity at guinea pig CRTH2 receptor assessed as inhibition of calcium flux by cell-based FLIPR assay. The format is functional. On the technique in general: A change in cytosolic calcium serves as a functional read-out for many receptors and channels.

Data set [5] addresses T5, Prostaglandin D2 receptor (Homo sapiens, UniProt Q13258).
T5 sequence (Q13258 whole entry): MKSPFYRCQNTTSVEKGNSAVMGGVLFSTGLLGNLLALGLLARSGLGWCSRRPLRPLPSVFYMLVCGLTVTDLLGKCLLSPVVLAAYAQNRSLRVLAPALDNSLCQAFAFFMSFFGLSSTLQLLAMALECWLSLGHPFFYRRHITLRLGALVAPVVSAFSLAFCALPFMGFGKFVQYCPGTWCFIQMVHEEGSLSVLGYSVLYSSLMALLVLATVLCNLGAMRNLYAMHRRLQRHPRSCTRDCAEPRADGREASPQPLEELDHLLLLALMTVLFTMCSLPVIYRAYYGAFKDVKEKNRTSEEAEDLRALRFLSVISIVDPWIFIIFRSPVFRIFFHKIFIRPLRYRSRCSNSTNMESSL
As to the kind of experiment: Displacement of [3H]PGD2 from recombinant human prostanoid DP1 receptor expressed in CHO cells after 90 mins by scintillation counting analysis. The format is cell-based. The gist of the method:
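Competitive binding with CHO cells stably expressing high levels of recombinant hDP1, using [3H]PGD2 as ligand; IC50 reported.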

Data set [6] deals with T6, Prostaglandin E2 receptor EP1 subtype (Homo sapiens, UniProt P34995).
T6 sequence (P34995 whole entry): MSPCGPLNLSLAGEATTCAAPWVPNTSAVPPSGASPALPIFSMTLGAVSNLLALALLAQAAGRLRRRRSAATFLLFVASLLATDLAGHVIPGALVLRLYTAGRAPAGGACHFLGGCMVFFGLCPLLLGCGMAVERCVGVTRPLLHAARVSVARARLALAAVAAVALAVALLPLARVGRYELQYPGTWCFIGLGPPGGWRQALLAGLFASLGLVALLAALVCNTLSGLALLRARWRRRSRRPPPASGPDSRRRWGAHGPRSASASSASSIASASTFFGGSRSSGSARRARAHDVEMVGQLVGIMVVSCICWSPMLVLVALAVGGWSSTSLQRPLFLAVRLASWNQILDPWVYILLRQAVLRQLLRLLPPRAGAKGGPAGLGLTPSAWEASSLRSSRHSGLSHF
As to the kind of experiment: Antagonist activity at human prostanoid EP1 receptor expressed in CHOK1 cells assessed as inhibition of PGE2-induced calcium flux after 60 mins by FLIPR assay. The format is functional, cell-based, CHO-K1.

Data set [7] deals with T3, Prostaglandin E2 receptor EP4 subtype. As to the kind of experiment: Displacement of [3H]PGE2 from recombinant human prostanoid EP4 receptor expressed in HEK293 cell membranes after 90 mins by scintillation counting analysis.
Data set [8] concerns the target T7, G-protein coupled receptor (Canis lupus familiaris) (UniProt Q2A652).
T7 sequence (whole entry): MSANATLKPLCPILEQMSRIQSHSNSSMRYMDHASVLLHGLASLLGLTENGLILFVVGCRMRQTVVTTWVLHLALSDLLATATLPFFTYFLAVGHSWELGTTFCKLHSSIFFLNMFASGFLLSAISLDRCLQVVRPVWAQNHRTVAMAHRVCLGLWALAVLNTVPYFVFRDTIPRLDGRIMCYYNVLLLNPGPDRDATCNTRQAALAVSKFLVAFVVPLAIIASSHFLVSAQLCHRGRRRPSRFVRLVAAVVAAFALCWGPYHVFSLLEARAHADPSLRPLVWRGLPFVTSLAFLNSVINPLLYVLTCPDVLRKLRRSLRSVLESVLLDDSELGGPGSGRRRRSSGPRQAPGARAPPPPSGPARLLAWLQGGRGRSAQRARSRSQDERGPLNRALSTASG
Nature of the data set: Antagonist activity at dog CRTH2 receptor assessed as inhibition of calcium flux by cell-based FLIPR assay. In kind it is functional.

A short description of data set [9]: Protein binding in plasma (unknown origin). In kind it is ADME, cell-free. To be noted: read-out: PPB.

The term IC50 denotes the point on the concentration scale where inhibition reaches its midpoint. For `O=C(O)Cn1c2c(c3cc(F)ccc31)CN(C(=O)Cc1cccc3ccccc13)CC2`, the inhibition entry in [1], in [4] and in data set [8] was “Active” throughout. Moreover, the IC50 in [2] is 0.18 µM; in [3] it was > 10 µM; in data set [5] it was > 10 µM; in [6] it was > 25 µM; in data set [7] it was > 10 µM. For the same compound, the fraction unbound in data set [9] was < 0.03.

Consider `O=C(O)Cn1c2c(c3ccccc31)CN(C(=O)c1cccc3ccccc13)CC2`, for which the half-maximal inhibitory concentration (IC50) in data set [2] was 0.42 µM; in data set [3], > 10 µM; in data set [5] it was 0.78 µM; in [6], > 25 µM; in data set [7] it was > 10 µM. Further, the inhibition result in [8] is “inactive”. In addition, the fraction unbound in data set [9] is < 0.03.

With `O=C(O)Cn1c2c(c3ccccc31)CN(C(=O)c1ccccc1)CC2`, the inhibition result in data set [1], in data set [4] and in data set [8] was “Active” each time. Besides, the IC50 in data set [6] is > 25 µM. The fraction unbound in [9] is < 0.03.

With `Cc1ccc2c(c1)c1c(n2CC(=O)O)CCN(C(=O)c2cccc3ccccc23)C1`, the inhibition entry in data set [1], in data set [4] and in data set [8] was “Active” in each case. Also, the IC50 in data set [2] was 0.19 µM; in data set [3] it was > 10 µM; in [5] it was 2.7 µM; in [6] it was > 25 µM; in data set [7], > 10 µM. Moreover, the fraction unbound in data set [9] was < 0.03.

In the case of `CCc1ccc(-c2ccc(C(=O)N3CCc4c(c5ccccc5n4CC(=O)O)C3)cc2)cc1`, the inhibition result in [1], in data set [4] and in data set [8] was “Active” each time. For the same compound, the IC50 is > 10 µM in data set [3], 0.78 µM in data set [5], > 25 µM in data set [6] and > 10 µM in data set [7]. Moreover, the fraction unbound in data set [9] was < 0.03.

Regarding `O=C(O)Cn1c2c(c3cc(F)ccc31)CN(C(=O)c1cccc(Cl)c1)CC2`, the IC50 in data set [2] is 0.06 µM; in data set [3] it was > 10 µM; in data set [5], > 10 µM; in data set [6] it was > 25 µM; in [7] it was > 10 µM. The inhibition result in [8] was “inactive”. Besides, the fraction unbound in data set [9] is < 0.03.

Consider `O=C(O)Cn1c2c(c3cc(F)ccc31)CN(C(=O)c1cccc3ccccc13)CC2` [SETIPIPRANT], for which the concentration for half-maximal inhibition (IC50) in data set [2] was 0.34 µM; in data set [3], > 10 µM; in data set [5], 1.29 µM; in data set [6], > 25 µM; in data set [7], > 10 µM. Also, the inhibition entry in data set [8] was “inactive”. Moreover, in [9], the fraction unbound is < 0.03.

With `CCc1ccc(-c2ccc(C(=O)N3CCc4c(c5cccc(Cl)c5n4CC(=O)O)C3)cc2)cc1`, the inhibition entry in [1], in data set [4] and in data set [8] was “Active” each time. Further, the concentration for half-maximal inhibition (IC50) in data set [2] was 0.09 µM; in [3] it was > 10 µM; in data set [5] it was 0.12 µM; in data set [6], > 25 µM; in data set [7], > 10 µM. The fraction unbound in data set [9] was < 0.03.

For the compound `O=C(O)Cn1c2c(c3cc(F)ccc31)CN(C(=O)c1cccs1)CC2`, the inhibition result in data set [1], in data set [4] and in [8] was “Active” throughout. Also, the IC50 in data set [2] was 0.012 µM; in data set [3] it was > 10 µM; in data set [5] it was > 10 µM; in data set [6], > 25 µM; in [7], > 10 µM. The fraction unbound in data set [9] was < 0.03.

As for `O=C(O)Cn1c2c(c3ccccc31)CN(C(=O)C1CCCCC1)CC2`, the inhibition entry in data set [1], in data set [4] and in data set [8] was “Active” in each case. Further, the IC50 was > 25 µM in [6] and > 10 µM in data set [7]. Besides, the fraction unbound in [9] was < 0.03.

On to `O=C(O)Cn1c2c(c3cc(F)ccc31)CN(C(=O)CCc1cccc3ccccc13)CC2`, for which the inhibition result in [1], in data set [4] and in [8] was “Active” throughout. For the same compound, the IC50 is 0.03 µM in [2]; > 10 µM in [3]; > 10 µM in data set [5]; > 25 µM in data set [6]; > 10 µM in [7]. Moreover, the fraction unbound in data set [9] was < 0.03.

For the compound `COc1ccc2c(c1)c1c(n2CC(=O)O)CCN(C(=O)c2ccccc2)C1`, the inhibition result in data set [1], in data set [4] and in data set [8] was “Active” in each case. Moreover, the results for the IC50 in data set [6] and in data set [7] were > 25 µM and > 10 µM, respectively. In addition, the fraction unbound in data set [9] is < 0.03.

For `O=C(O)Cn1c2c(c3cc(Cl)ccc31)CN(C(=O)c1cccc3ccccc13)CC2`, the inhibition entry in data set [1], in data set [4] and in data set [8] was “Active” in each case. In addition, the IC50 in data set [2] was 0.065 µM; in data set [3], > 10 µM; in [5], 0.69 µM; in data set [6], > 25 µM; in [7], > 10 µM. Moreover, the fraction unbound in [9] is < 0.03.

Consider `CC(C)c1ccc2c(c1)c1c(n2CC(=O)O)CCN(C(=O)c2ccccc2)C1`, for which the inhibition entry in data set [1], in [4] and in data set [8] was “Active” in each case. Also, the IC50 is > 25 µM in [6] and > 10 µM in [7]. Besides, in [9], the fraction unbound was < 0.03.
